Only some compounds are listed: those with a hit (about 1.9% of all), similar ones and a draw of the others.
VIM-2 inhibitor = VIM-2 metallo-beta-lactamase inhibitors, primary screen, biochemical, epi-absorbance readout, Pseudomonas aeruginosa enzyme | purified VIM-2, nitrocefin hydrolysis, epi-absorbance fluorescence | inhibition, % at 5.6 µM | 0.89% of 290,000 active;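 active = inhibition above the mean of all tested compounds plus 3 SD, cutoff set per screening run, cut at about 7.5% in these data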;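 note: red hydrolysis product quenches plate fluorescence so inhibitors raise well fluorescence; 0% = enzyme with DMSO and 100% = DMSO without enzyme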
core dimer inh = inhibitors of HCV core protein dimerization, primary screen, biochemical, TR-FRET, high-throughput; 0.33% of 300,000 active; inhibition, % at 5 µM; TR-FRET GST/Flag-core106 dimerization, 1536-well;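 active = inhibition above the mean of all tested compounds plus 3 SD, set per screening campaign, cut at about 45% in these data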
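System – GST-tagged and Flag-tagged HCV core protein residues 1-106 · Repeats – one well for each compound · Technique – TR-FRET 671 and 617 nm emission · Doses – one concentration, 5 µM, in 0.5% DMSO · Times – 4 h, 22.5 °C incubation · Also added – Eu donor and XL665 acceptor anti-tag antibodies · Measure – percent inhibition of core106 dimerization signal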
IMP-1 inh = IMP-1 metallo-beta-lactamase inhibitors, primary screen, biochemical, epi-absorbance readout, Pseudomonas aeruginosa enzyme; metallo-beta-lactamase IMP-1 (Pseudomonas aeruginosa); purified IMP-1, nitrocefin hydrolysis, epi-absorbance fluorescence; 0.45% of 290,000 active; inhibition, % at 5.6 µM;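 active = inhibition above the mean plus 3 SD of all compounds in the same screening run, cut at about 4.5% in these data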;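 note: 0% = IMP-1 with DMSO and 100% = DMSO wells lacking enzyme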
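System: purified IMP-1 / Input: IMP-1 dispensed at 0.2 nM / Medium: 50 mM HEPES pH 7.1, 50 µM ZnSO4, 0.05% Brij 35 / Timing: 15 min enzyme–compound preincubation, then 25 min nitrocefin reaction, 25 °C / Technique: plate fluorescence quenching by hydrolysis product, ex 480/em 530 nm / Repeats: singlicate testing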
NadD block = inhibitors of S. aureus NadD, primary screen, biochemical, colorimetric, uHTS; purified NadD enzyme, colorimetric absorbance read-out; inhibition, % at 20 µM; 0.78% of 360,000 active; AID 602399, 2012; in the data active = inhibition above about 26%
The depositor's hits bear a star; . = not tested or not shown.

SMILES | VIM-2 inhibitor | core dimer inh | IMP-1 inh | NadD block
Cc1cc(C)n2c(SC/C(O)=C(\C#N)c3nc4ccccc4[nH]3)nnc2n1 | 0 | 75* | -4 | 25
COc1ccc2c(/C=C/c3cc[n+](C)cc3)c[nH]c2c1 | 1 | -20 | -3 | 3
COc1ccc(/C=N/NC(=O)c2cc(-c3ccccc3OC)nc3ccccc23)cc1COC(C)=O | -4 | 13 | -3 | 9
COC(=O)c1cc(OC)c(OC)cc1NC(=O)c1ccco1 | 8.9* | 2 | -3 | -5
CSCC[C@H](NC(=O)c1ccc2c(c1)OCO2)c1nnc2ccccn12 | 1 | -5 | 1 | -1
CN(C(=O)Cn1cnc2sccc2c1=O)C1CCCCC1 | . | . | . | 4
COc1cc(NC(=O)c2ccccc2)c(OC)cc1NC(=O)Cc1cccs1 | -3 | 67* | 1 | 14
Cn1cc(/C=C2\SC(=O)NC2=S)c2ccccc21 | 4 | -5 | 5.3* | 11
O=C(CCN1C(=O)/C(=C/c2ccc(F)cc2)SC1=S)NC1C=CS(=O)(=O)C1 (stereo not drawn) | -1 | -5 | 0 | -5
CC(Oc1ccc2c(c1)oc(=O)c1ccccc12)C(=O)NCCCN1CCOCC1 (stereo not drawn) | 12* | -6 | -3 | 1
CCc1ccc(-n2cccc2/C=C2/C(=N)N3C(=NC2=O)SN=C3S(C)(=O)=O)cc1 | -3 | 49* | 0 | 28
CCn1cc(NC(=O)CCl)c(C)n1 | -2 | 2 | -3 | .
CN(C)C(=O)N1CCC(C(=O)N2CCCC(C(=O)c3cccc4ccccc34)C2)CC1 (stereo not drawn) | -1 | 1 | -2 | -2
Cc1ccc(OC(=O)c2cccc(S(=O)(=O)N3CCN(C)CC3)c2)c(Br)c1 | 0 | 0 | 0 | -14
COc1cccc(C(=O)NCC2(c3ccccc3)CCCC2)c1OC | -2 | 12 | -1 | 0
NCCNC(=O)Cn1c(=O)c2c3c(sc2n(Cc2ccccc2)c1=O)CCCC3 | 8.2* | -8 | -1 | -9
O=C(C1CCC(Cn2c(=S)[nH]c3ccccc3c2=O)CC1)N1CCN(c2ccccc2)CC1 (stereo not drawn) | -6 | 53* | -1 | 16
CN(C)S(=O)(=O)c1cc(NC(=O)c2ccc(-n3ccnc3)c([N+](=O)[O-])c2)ccc1Cl | 8.0* | 18 | -3 | 13
COc1ccc(NS(=O)(=O)c2cccc(C(=O)NNC(=O)c3cccn3C)c2)cc1 | -3 | 71* | -3 | 4
CC(=O)c1cnc2nc(SCc3ccc(Cl)cc3)nn2c1C | -1 | 8 | 0 | -6
O=C1COc2ccc(S(=O)(=O)N3CCCC3)cc2N1 | -3 | 1 | -3 | -2
Cc1ccc(-n2c(=S)[nH]c3[nH]ncc3c2=O)cc1 | -4 | -6 | -2 | -4
COc1cc(/C=C2\CCCc3c2nc2ccccc2c3C(=O)O)cc(Br)c1O | 2 | -14 | -2 | 2
C=CC(=O)Nc1cccc(Oc2ccnc3[nH]ccc23)c1 | . | . | . | 59*
O=C(O)c1ccccc1C(=O)N1CCc2c([nH]c3ccccc23)C1C(F)(F)F (stereo not drawn) | 11* | 0 | -2 | -4
SMILES | VIM-2 inhibitor | core dimer inh | IMP-1 inh | NadD block
CN(C)CCN1CCN(C2CN(Cc3cn(Cc4ccccc4C(F)(F)F)nn3)S(=O)(=O)C2)CC1 (stereo not drawn) | . | . | . | -3
NC(=O)c1ncn([C@@H]2O[C@H](CNCc3cccn3-c3ccncc3)[C@@H](O)[C@H]2O)n1 | . | . | . | 0
CCOC(=O)c1cc(=O)[nH]c2ccccc12 | -4 | 0 | -4 | -9
Cc1nc(N2CCOCC2)nc2c1CCC2 | -3 | 7 | -2 | -2
Cc1cc(Nc2cccc(C)c2C)n2nc(C)nc2n1 | 10* | -6 | 0 | -3
N#Cc1ccccc1N1CCN(C(=O)c2ccc(NC(=O)c3ccc(Br)o3)cc2)CC1 | . | 33 | . | 11
Cc1c(CCC(=O)O)c(=O)oc2c(C)c3occ(-c4ccc(Br)cc4)c3cc12 | 4 | . | 24* | 19
CC1(c2ccc(Cl)cc2)NC(=O)N(CC(=O)Nc2ccc(N3CCCCC3)cc2)C1=O (stereo not drawn) | . | -3 | . | 3
NC(=O)c1sc2nc(-c3ccco3)ccc2c1N | 11* | -17 | 1 | 14
COc1ccc(C)cc1NC(=O)C(=O)N/N=C(\C)CC(=O)Nc1cccnc1 | -3 | 1 | -5 | 5
CC1CCCCC1NC(=O)CCN1C(=O)C2C3C=CC(C3)C2C1=O (stereo not drawn) | -2 | -2 | -4 | 0
O=C(CSc1nc2nc(-c3cccs3)cc(C(F)(F)F)c2c(=O)[nH]1)NCc1ccco1 | 8.1* | 17 | -3 | 12
CCCc1nnc(N2C(=O)c3cccc4cccc(c34)C2=O)s1 | 8.7* | 4 | 2 | 1
CN1CCN(C(=O)c2ccc3c(c2)NC(=O)/C(=C/c2ccccc2)S3)CC1 | 8.0* | -16 | -1 | 4
CCS(=O)(=O)Nc1cccc(-c2ccc3nnc(-c4cccnc4)n3n2)c1 | 8.9* | -3 | -2 | 5
N#CC1=C(N)Oc2ccc3ccc(O)cc3c2C1c1ccsc1 (stereo not drawn) | 6 | . | 17* | -2
O=S(=O)(c1ccc2c(c1)OCCO2)N1CCC(n2nnc3cc(C(F)(F)F)ccc32)CC1 | 0 | 5 | 6.9* | -7
COc1cc(C2NC(=O)NC(C)=C2C(=O)Nc2cccc(C)c2C)cc(OC)c1OC (stereo not drawn) | -3 | -2 | -3 | 2
CC1(C)C(=O)Nc2ccccc2N1C(=O)COC(=O)c1cccnc1 | . | . | . | -2
COc1ccc(-c2coc3c(C)c4oc(=O)c(CCC(=O)O)c(C)c4cc23)cc1 | 11* | 24 | -1 | -1
CC(Oc1cc2oc(=O)c3c(c2cc1Cl)CCC3)C(=O)NCc1ccccn1 (stereo not drawn) | 12* | -2 | -3 | 9
Cc1ccc(S(=O)(=O)/N=C2\C=C(Nc3cccc(C(=O)O)c3)C(=O)c3ccccc32)c(C)c1 | -3 | -8 | -7 | 7
Cn1c(=O)c2c(SCC(=O)N3CCOCC3)nc(-c3ccccc3F)nc2n(C)c1=O | 7.9* | 4 | -2 | -3
CCOc1ccc(NC(=O)/C=C/c2ccccc2)c([N+](=O)[O-])c1 | -1 | 0 | 4.8* | -4
COc1cc2c(cc1OC)C(Cc1ccccc1[N+](=O)[O-])=NCC2 | . | . | . | 5
NC(=O)COc1ccc(-n2cnnn2)cc1 | 2 | 46* | -1 | -3
COC(=O)[C@H]1C[C@H](OC(=O)NC2CCCC2)[C@@]2(O)CN(S(=O)(=O)c3ccc(C)cc3)CC2[C@H]1C(=O)OC (stereo partly drawn) | . | . | . | -1
CS(=O)(=O)N(CC(=O)N1CCCC1)c1ccc(Cl)cc1 | 1 | -6 | -1 | -3
O=C(COC(=O)c1cc(Cl)ccc1[N+](=O)[O-])NCc1ccc(Cl)cc1Cl | -2 | 6 | -3 | -4
COCCn1c(C)cc(C(=O)COC(=O)c2ccc(NC(=O)CC#N)cc2)c1C | -3 | 68* | -3 | 17

Screening data (PubChem BioAssay)
